From ChEMBL document CHEMBL1137547, “Synthesis and antifungal activities of novel 2-aminotetralin derivatives” (2007)
Values after ≈ are worked out from the molar mass of the structure shown.

Columns and labels:
Assay type in all cases: functional
Candida albicans = experiment: Antifungal activity against Candida albicans after 24 hrs
In short: (§1)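 Candida yeasts were tested by NCCLS microdilution in RPMI 1640 buffered with 0.165 M MOPS and incubated at 35 °C. Compounds were dissolved in DMSO and serially diluted in medium. Isolates came from ATCC or the clinic. The MIC was read at 24 h as the lowest concentration achieving ≥80% growth inhibition versus the control.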

Candida parapsilosis = experiment: Antifungal activity against Candida parapsilosis after 24 hrs; settings: Lodderomyces parapsilosis; in short: as §1
Cryptococcus neoformans = experiment: Antifungal activity against Cryptococcus neoformans after 72 hrs
In short: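 Cryptococcus neoformans was tested by NCCLS serial dilution in MOPS-buffered (0.165 M) RPMI 1640 at 35 °C. Compounds were dissolved in DMSO and diluted in medium. The MIC was read at 72 h as the lowest concentration giving turbidity inhibition of ≥80% relative to the growth control.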

Trichophyton rubrum = experiment: Antifungal activity against Trichophyton rubrum
In short: (§2)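 Dermatophytes were tested by NCCLS serial dilution in RPMI 1640 with 0.165 M MOPS and incubated at 28 °C. Compounds were dissolved in DMSO and diluted in medium. Strains came from ATCC or clinical isolates. The MIC was read at 7 d as the lowest concentration reducing turbidity by ≥80% relative to the drug-free control.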

Fonsecaea compacta = experiment: Antifungal activity against Fonsecaea compacta
In short: (§3)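 NCCLS broth serial dilution in RPMI 1640 buffered with 0.165 M MOPS. Compounds were dissolved in DMSO and serially diluted in medium. Strains came from ATCC or clinical isolates. The growth MIC for filamentous fungi was read at 7 d, taken as the lowest concentration giving ≥80% turbidity inhibition versus the growth control.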

Aspergillus fumigatus = experiment: Antifungal activity against Aspergillus fumigatus; in short: as §3
Microsporum = experiment: Antifungal activity against Microsporum gypseum; in short: as §2

Row | Compound | MIC (Candida albicans) [µM] | MIC (Candida parapsilosis) [µM] | MIC (Cryptococcus neoformans) [µM] | MIC (Trichophyton rubrum) [µM] | MIC (Fonsecaea compacta) [µM] | MIC (Aspergillus fumigatus) [µM] | MIC (Microsporum) [µM]
1 | CCCCNC1CCc2cccc(O)c2C1 (stereo unspecified) | > 64 | > 64 | > 64 | > 64 | > 64 | > 64 | 64 (≈ 14 µg/mL)
2 | NC1CCc2c(O)cccc2C1 (stereo unspecified) | > 64 | > 64 | > 64 | > 64 | 32 (≈ 5.22 µg/mL) | > 64 | > 64
3 | NC1CCc2cc(O)ccc2C1 (stereo unspecified) | > 64 | > 64 | > 64 | > 64 | 32 (≈ 5.22 µg/mL) | > 64 | > 64
4 | NC1CCc2ccc(O)cc2C1 (stereo unspecified) | > 64 | > 64 | > 64 | > 64 | 32 (≈ 5.22 µg/mL) | > 64 | > 64
5 | CCCCCCCCNC1CCc2cccc(O)c2C1 (stereo unspecified) | 2 (≈ 0.551 µg/mL) | 8 (≈ 2.2 µg/mL) | 8 (≈ 2.2 µg/mL) | 8 (≈ 2.2 µg/mL) | 4 (≈ 1.1 µg/mL) | – | 4 (≈ 1.1 µg/mL)
6 | COc1ccc2c(c1)CCC(N)C2 (stereo unspecified) | > 64 | > 64 | > 64 | 64 (≈ 11.3 µg/mL) | > 64 | > 64 | > 64
7 | CCCCCCCCCNC1CCc2cccc(O)c2C1 (stereo unspecified) | 1 (≈ 0.289 µg/mL) | 8 (≈ 2.32 µg/mL) | 8 (≈ 2.32 µg/mL) | 4 (≈ 1.16 µg/mL) | 4 (≈ 1.16 µg/mL) | 16 (≈ 4.63 µg/mL) | 4 (≈ 1.16 µg/mL)
8 | CCCCCCCCCCNC1CCc2cc(OC)ccc2C1 (stereo unspecified) | 0.25 (≈ 0.0794 µg/mL) | 8 (≈ 2.54 µg/mL) | 16 (≈ 5.08 µg/mL) | 1 (≈ 0.318 µg/mL) | 8 (≈ 2.54 µg/mL) | > 64 | 4 (≈ 1.27 µg/mL)
9 | CCCCCCCCCCNC1CCc2ccc(O)cc2C1 (stereo unspecified) | 1 (≈ 0.303 µg/mL) | 4 (≈ 1.21 µg/mL) | 1 (≈ 0.303 µg/mL) | 0.25 (≈ 0.0759 µg/mL) | 2 (≈ 0.607 µg/mL) | 32 (≈ 9.71 µg/mL) | 4 (≈ 1.21 µg/mL)
10 | CCCCCCCCCCCCNC1CCc2c(cccc2OC)C1 (stereo unspecified) | 8 (≈ 2.76 µg/mL) | 16 (≈ 5.53 µg/mL) | 8 (≈ 2.76 µg/mL) | 0.5 (≈ 0.173 µg/mL) | 8 (≈ 2.76 µg/mL) | > 64 | 16 (≈ 5.53 µg/mL)
11 | NC1CCc2cccc(O)c2C1 (stereo unspecified) | > 64 | > 64 | > 64 | > 64 | 32 (≈ 5.22 µg/mL) | > 64 | > 64
12 | CCCCNC1CCc2c(cccc2OC)C1 (stereo unspecified) | > 64 | > 64 | > 64 | 64 (≈ 14.9 µg/mL) | > 64 | > 64 | > 64
13 | CCCCNC1CCc2ccc(OC)cc2C1 (stereo unspecified) | 64 (≈ 14.9 µg/mL) | 64 (≈ 14.9 µg/mL) | > 64 | 4 (≈ 0.933 µg/mL) | 4 (≈ 0.933 µg/mL) | > 64 | 64 (≈ 14.9 µg/mL)
14 | CCCCCCCCCCCCNC1CCc2ccc(OC)cc2C1 (stereo unspecified) | 2 (≈ 0.691 µg/mL) | 1 (≈ 0.346 µg/mL) | 1 (≈ 0.346 µg/mL) | 2 (≈ 0.691 µg/mL) | 8 (≈ 2.76 µg/mL) | 16 (≈ 5.53 µg/mL) | 2 (≈ 0.691 µg/mL)
15 | CCCCCCCCCCCCNC1CCc2cccc(OC)c2C1 (stereo unspecified) | 4 (≈ 1.38 µg/mL) | 16 (≈ 5.53 µg/mL) | 16 (≈ 5.53 µg/mL) | 4 (≈ 1.38 µg/mL) | 8 (≈ 2.76 µg/mL) | 32 (≈ 11.1 µg/mL) | 64 (≈ 22.1 µg/mL)
16 | CCCCCCCCCCCCNC1CCc2cc(O)ccc2C1 (stereo unspecified) | 1 (≈ 0.332 µg/mL) | 8 (≈ 2.65 µg/mL) | 2 (≈ 0.663 µg/mL) | 2 (≈ 0.663 µg/mL) | 4 (≈ 1.33 µg/mL) | > 64 | 8 (≈ 2.65 µg/mL)

Row | Compound | MIC (Candida albicans) [µM] | MIC (Candida parapsilosis) [µM] | MIC (Cryptococcus neoformans) [µM] | MIC (Trichophyton rubrum) [µM] | MIC (Fonsecaea compacta) [µM] | MIC (Aspergillus fumigatus) [µM] | MIC (Microsporum) [µM]
17 | CCCCNC1CCc2c(O)cccc2C1 (stereo unspecified) | > 64 | > 64 | > 64 | 64 (≈ 14 µg/mL) | 64 (≈ 14 µg/mL) | > 64 | > 64
18 | CCCCNC1CCc2cc(O)ccc2C1 (stereo unspecified) | > 64 | > 64 | > 64 | 64 (≈ 14 µg/mL) | > 64 | > 64 | > 64
19 | CCCCCCCCCCCCNC1CCc2cccc(O)c2C1 (stereo unspecified) | 16 (≈ 5.3 µg/mL) | 32 (≈ 10.6 µg/mL) | 32 (≈ 10.6 µg/mL) | 4 (≈ 1.33 µg/mL) | 8 (≈ 2.65 µg/mL) | 32 (≈ 10.6 µg/mL) | > 64
20 | CCCCCCCCCCNC1CCc2cccc(OC)c2C1 (stereo unspecified) | 0.25 (≈ 0.0794 µg/mL) | 2 (≈ 0.635 µg/mL) | 1 (≈ 0.318 µg/mL) | 1 (≈ 0.318 µg/mL) | 1 (≈ 0.318 µg/mL) | 16 (≈ 5.08 µg/mL) | 2 (≈ 0.635 µg/mL)
21 | CCCCCCCCCCCCNC1CCc2ccc(O)cc2C1 (stereo unspecified) | 16 (≈ 5.3 µg/mL) | > 64 | 32 (≈ 10.6 µg/mL) | 1 (≈ 0.332 µg/mL) | 32 (≈ 10.6 µg/mL) | > 64 | 4 (≈ 1.33 µg/mL)
22 | CCCCCCCCNC1CCc2c(cccc2OC)C1 (stereo unspecified) | 8 (≈ 2.32 µg/mL) | 16 (≈ 4.63 µg/mL) | 16 (≈ 4.63 µg/mL) | 8 (≈ 2.32 µg/mL) | 4 (≈ 1.16 µg/mL) | 16 (≈ 4.63 µg/mL) | > 64
23 | CCCCNC1CCc2cccc(OC)c2C1 (stereo unspecified) | > 64 | > 64 | > 64 | 16 (≈ 3.73 µg/mL) | 0.25 (≈ 0.0583 µg/mL) | 64 (≈ 14.9 µg/mL) | 32 (≈ 7.47 µg/mL)
24 | COc1cccc2c1CCC(N)C2 (stereo unspecified) | > 64 | > 64 | > 64 | 8 (≈ 1.42 µg/mL) | 64 (≈ 11.3 µg/mL) | > 64 | > 64
25 | COc1cccc2c1CC(N)CC2 (stereo unspecified) | > 64 | > 64 | > 64 | 64 (≈ 11.3 µg/mL) | > 64 | > 64 | > 64
26 | CCCCCCCCCCCCNC1CCc2cc(OC)ccc2C1 (stereo unspecified) | 4 (≈ 1.38 µg/mL) | 32 (≈ 11.1 µg/mL) | 4 (≈ 1.38 µg/mL) | 4 (≈ 1.38 µg/mL) | 64 (≈ 22.1 µg/mL) | > 64 | > 64
27 | CCCCCCCCCCCCNC1CCc2c(O)cccc2C1 (stereo unspecified) | 4 (≈ 1.33 µg/mL) | > 64 | > 64 | 32 (≈ 10.6 µg/mL) | > 64 | > 64 | 2 (≈ 0.663 µg/mL)
28 | CCCCNC1CCc2cc(OC)ccc2C1 (stereo unspecified) | 64 (≈ 14.9 µg/mL) | > 64 | 64 (≈ 14.9 µg/mL) | 64 (≈ 14.9 µg/mL) | > 64 | > 64 | > 64
29 | CCCCNC1CCc2ccc(O)cc2C1 (stereo unspecified) | > 64 | > 64 | > 64 | > 64 | 64 (≈ 14 µg/mL) | > 64 | 64 (≈ 14 µg/mL)
30 | CCCCCCCCCNC1CCc2ccc(O)cc2C1 (stereo unspecified) | 1 (≈ 0.289 µg/mL) | 16 (≈ 4.63 µg/mL) | 8 (≈ 2.32 µg/mL) | 4 (≈ 1.16 µg/mL) | 8 (≈ 2.32 µg/mL) | 64 (≈ 18.5 µg/mL) | 8 (≈ 2.32 µg/mL)
31 | COc1ccc2c(c1)CC(N)CC2 (stereo unspecified) | > 64 | > 64 | > 64 | 64 (≈ 11.3 µg/mL) | > 64 | > 64 | > 64
